According to ChEMBL document CHEMBL4400556, “β-Lactones: A Novel Class of Ca2+-Independent Phospholipase A2 (Group VIA iPLA2) Inhibitors with the Ability To Inhibit β-Cell Apoptosis” (J Med Chem, 2019):
The source made the active and inactive calls. No cut-off for these calls is given here.

Key:
Homo sapiens [1] = species on record: Homo sapiens; test: Inhibition of human recombinant G5 sPLA2 at 0.091 mole fraction using arachidonyl-1-14C PAPC and PAPC by HPLC-MS analysis based radioactivity-based group specific mixed micelle assay relative to control
Procedure, shortened: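 Human recombinant GV sPLA2, radioactivity mixed-micelle assay. Substrate: 400 μM Triton X-100, 98.3 μM PAPC, 1.7 μM arachidonyl-1-14C PAPC. Buffer: 50 mM Tris-HCl pH 8.0, 5 mM CaCl2. Compound added from DMSO at 0.091 mole fraction; percent inhibition measured.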

[2] = biological target: T1, 85/88 kDa calcium-independent phospholipase A2 (Homo sapiens) (UniProt O60733); test: Inhibition of human recombinant G6A iPLA2 at 0.091 mole fraction using arachidonyl-1-14C PAPC and PAPC incubated for 30 mins by HPLC-MS analysis based radioactivity-based group specific mixed micelle assay relative to control
T1 sequence (whole entry): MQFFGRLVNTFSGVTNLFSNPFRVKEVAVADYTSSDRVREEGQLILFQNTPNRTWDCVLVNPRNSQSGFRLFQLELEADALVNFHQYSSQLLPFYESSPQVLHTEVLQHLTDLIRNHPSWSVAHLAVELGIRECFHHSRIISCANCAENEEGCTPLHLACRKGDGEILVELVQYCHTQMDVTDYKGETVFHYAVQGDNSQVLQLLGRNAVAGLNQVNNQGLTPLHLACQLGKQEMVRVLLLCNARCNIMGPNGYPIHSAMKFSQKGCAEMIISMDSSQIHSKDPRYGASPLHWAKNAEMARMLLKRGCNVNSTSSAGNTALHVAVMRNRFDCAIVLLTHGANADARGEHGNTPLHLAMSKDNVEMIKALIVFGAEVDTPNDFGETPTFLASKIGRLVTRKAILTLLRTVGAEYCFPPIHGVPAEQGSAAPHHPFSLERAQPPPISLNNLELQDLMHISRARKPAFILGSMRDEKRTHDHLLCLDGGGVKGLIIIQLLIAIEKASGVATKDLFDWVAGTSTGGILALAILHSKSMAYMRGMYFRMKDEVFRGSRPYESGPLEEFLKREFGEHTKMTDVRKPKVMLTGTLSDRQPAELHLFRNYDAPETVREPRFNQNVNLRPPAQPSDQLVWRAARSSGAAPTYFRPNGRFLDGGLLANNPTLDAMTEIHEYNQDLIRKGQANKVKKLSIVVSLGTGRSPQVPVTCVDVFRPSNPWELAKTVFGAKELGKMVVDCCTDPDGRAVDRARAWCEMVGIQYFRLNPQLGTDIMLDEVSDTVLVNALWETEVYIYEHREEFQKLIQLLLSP
Procedure, shortened: (§1)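 Human recombinant GVIA iPLA2, radioactivity mixed-micelle assay. Substrate: 400 μM Triton X-100, 98.3 μM PAPC, 1.7 μM arachidonyl-1-14C PAPC. Buffer: 100 mM HEPES pH 7.5, 2 mM ATP, 4 mM DTT. Screened at 0.091 mole fraction from DMSO.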

[3] = biological target: T2, Cytosolic phospholipase A2 (Homo sapiens) (UniProt P47712); test: Inhibition of human recombinant G4A cPLA2 at 0.091 mole fraction using arachidonyl-1-14C PAPC , PAPC and PIP2 incubated for 30 mins by HPLC-MS analysis based radioactivity-based group specific mixed micelle assay
T2 sequence (whole entry): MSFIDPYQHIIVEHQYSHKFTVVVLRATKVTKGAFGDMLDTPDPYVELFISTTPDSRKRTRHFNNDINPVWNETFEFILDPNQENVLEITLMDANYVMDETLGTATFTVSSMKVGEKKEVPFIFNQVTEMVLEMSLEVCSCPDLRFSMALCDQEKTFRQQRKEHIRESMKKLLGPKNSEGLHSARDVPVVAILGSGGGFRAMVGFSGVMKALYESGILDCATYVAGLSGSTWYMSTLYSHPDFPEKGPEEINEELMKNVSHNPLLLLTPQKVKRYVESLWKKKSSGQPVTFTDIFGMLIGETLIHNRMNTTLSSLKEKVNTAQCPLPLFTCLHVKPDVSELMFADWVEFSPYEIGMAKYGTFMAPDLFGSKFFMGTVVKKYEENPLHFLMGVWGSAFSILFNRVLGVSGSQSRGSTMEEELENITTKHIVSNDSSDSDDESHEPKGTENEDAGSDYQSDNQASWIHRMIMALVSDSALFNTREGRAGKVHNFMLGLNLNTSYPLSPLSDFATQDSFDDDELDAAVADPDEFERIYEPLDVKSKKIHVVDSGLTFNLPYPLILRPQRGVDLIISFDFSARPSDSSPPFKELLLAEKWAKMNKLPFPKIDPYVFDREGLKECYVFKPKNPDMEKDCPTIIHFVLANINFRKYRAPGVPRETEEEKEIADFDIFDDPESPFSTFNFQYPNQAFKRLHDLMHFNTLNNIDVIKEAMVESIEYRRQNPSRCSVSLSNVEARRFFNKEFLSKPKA
Procedure, shortened: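 Human recombinant GIVA cPLA2, radioactivity mixed-micelle assay. Substrate: 400 μM Triton X-100, 95.3 μM PAPC, 1.7 μM arachidonyl-1-14C PAPC, 3 μM PIP2. Buffer: 100 mM HEPES pH 7.5, 90 μM CaCl2, 2 mM DTT, 0.1 mg/ml BSA. Screened at 0.091 mole fraction from DMSO stock. XI(50) fitted from % inhibition vs log mole fraction.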

[4] = biological target: T1, 85/88 kDa calcium-independent phospholipase A2 (Homo sapiens); test: (§2) Inhibition of human recombinant G6A iPLA2 using arachidonyl-1-14C PAPC and PAPC incubated for 30 mins by HPLC-MS analysis based radioactivity-based group specific mixed micelle assay; procedure, shortened: as §1
[5] = biological target: T3, 85/88 kDa calcium-independent phospholipase A2 (Homo sapiens, UniProt O60733); test: as §2; procedure, shortened: as §1
T3 sequence (O60733 whole entry): T1 sequence (whole entry)

INS1 [6] = test: Inhibition of IL-1beta/IFNgamma-induced apoptosis in rat INS-1 cells at 10 uM after 16 hrs by DAPI-based TUNEL assay; format: functional; settings: INS1, 16 h
Procedure, shortened: (§3)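 INS-1 cells exposed 16 h to IL-1β (100 U/mL) plus IFNγ (300 U/mL), with or without compound (0.10–10 μM) or DMSO vehicle (1 μL/mL). Apoptosis read by TUNEL (green) over total DAPI-stained nuclei, 6 fields per slide. The 6-field mean per slide is one replicate (n=3–12). Results given as mean ± SEM percent apoptotic cells.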

Homo sapiens [7] = species on record: Homo sapiens; test: Selectivity index, ratio of IC50 for inhibition of human recombinant G4A cPLA2 to IC50 for inhibition of human recombinant G6A iPLA2
INS1 [8] = test: Inhibition of IL-1beta/IFNgamma-induced apoptosis in rat INS-1 cells at 1 uM after 16 hrs by DAPI-based TUNEL assay; format: functional; settings: INS1, 16 h; procedure, shortened: as §3
INS1 [9] = test: Cytotoxicity against rat INS-1 cells assessed as cell death at 10 uM after 16 hrs by TUNNEL assay (reference value: 7.06 +/- 0.36%); format: cell-based; settings: ins1, 16 h
INS1 [10] = test: Inhibition of IL-1beta/IFNgamma-induced apoptosis in rat INS-1 cells at 0.1 to 10 uM after 16 hrs by DAPI-based TUNEL assay
INS1 [11] = test: Inhibition of IL-1beta/IFNgamma-induced apoptosis in rat INS-1 cells at 0.1 uM after 16 hrs by DAPI-based TUNEL assay; format: functional, cell-based; procedure, shortened: as §3

Compound | inhibition (Homo sapiens [1]) [%] | inhibition [2] [%] | inhibition [3] [%] | XI50 (mole fraction) [4] | also measured
CCCCCCC1OC(=O)C1CCCc1ccc(-c2ccccc2)cc1 (centres undefined) | 40 | 78 | 58 |  | 
CC1OC(=O)C1CCCc1ccc2ccccc2c1 (centres undefined) | 26 | 89 | 85 |  | 
CCC[C@@H]1OC(=O)[C@@H]1CCCCc1ccccc1 (racemic) | 34 | 99 | 94 | 0.007 | IC50 [5]: 3.5 µM
CCC[C@@H]1OC(=O)[C@@H]1CCCc1ccc(OC)cc1 (racemic) | 29 | 85 | 95 | 0.038 | 
CCCCCCC1OC(=O)C1CCCc1ccc2ccccc2c1 (centres undefined) | 40 | 59 | 54 |  | 
COc1ccc(CCSCC(=O)c2noc(C(C)(C)C)n2)cc1 | 38 |  |  | 0.0057 | 
CCC[C@H]1OC(=O)[C@@H]1CCCCc1ccc2ccccc2c1 (racemic) | 29 | 99 | 59 | 9e-05 | 
CCC[C@H]1OC(=O)[C@@H]1CCCc1ccc(OC)cc1 (racemic) | 26 | 99 | 85 | 0.00019 | 
COc1ccc(CCCCC(=O)C(F)(F)C(F)(F)F)cc1 | 33 |  |  |  | 
CCC[C@H]1OC(=O)[C@@H]1CCCCc1ccccc1 (racemic) | 25 | 100 | 88 | 2.1e-06 | IC50 [5]: 0.001 µM; inhibition at 10 µM (INS1 [6]): 41%; Ratio IC50 (Homo sapiens [7]): 22000; inhibition at 1 µM (INS1 [8]): 28%; Activity (INS1 [9]): 9.51%; inhibition (INS1 [10]): Dose-dependent effect; inhibition (INS1 [11]): inactive
CC(C)C1OC(=O)C1CCCc1ccccc1 (centres undefined) | 29 | 93 | 85 |  | 
CCCC1OC(=O)C1CCCc1ccccc1 (centres undefined) |  | 96 | 81 |  | 
CCCC1OC(=O)C1CCCCc1ccc2ccccc2c1 (centres undefined) |  | 97 | 71 |  | 
CCC[C@H]1OC(=O)[C@@H]1CCCc1ccccc1 (racemic) | 25 | 99 | 90 | 0.00019 | 
CCCC1OC(=O)C1CCCc1ccc2ccccc2c1 (centres undefined) |  | 98 | 77 |  | 
CCC[C@@H]1OC(=O)[C@@H]1CCCc1ccc2ccccc2c1 (racemic) | 27 | 81 | 89 |  | 
O=C(CCCCc1ccccc1)C(F)(F)C(F)(F)F | 28 |  |  |  | 
CCC1OC(=O)C1CCCc1ccc2ccccc2c1 (centres undefined) | 29 | 93 | 85 |  | 
CCC[C@@H]1OC(=O)[C@@H]1CCCCc1ccc2ccccc2c1 (racemic) | < 25 | 95 | 72 | 0.0021 | 
CCCC1OC(=O)C1CCCCc1ccccc1 (centres undefined) |  | 100 | 84 |  | 
CCC[C@H]1OC(=O)[C@@H]1CCCc1ccc2ccccc2c1 (racemic) | 30 | 98 | 73 | 0.0003 | 
CCCC1OC(=O)C1CCCc1ccc(OC)cc1 (centres undefined) |  | 96 | 76 |  | 
CCC[C@@H]1OC(=O)[C@@H]1CCCc1ccccc1 (racemic) | < 25 | 92 | 97 |  | 
O=C(CCCCc1ccc2ccccc2c1)C(F)(F)F | 37 |  |  |  | 
CCCCCCC1OC(=O)C1CCCc1ccccc1 (centres undefined) | 47 | 89 | 91 |  | 
